Measurements published in ChEMBL document CHEMBL1799933, “Discovery of a selective allosteric M1 receptor modulator with suitable development properties based on a quinolizidinone carboxylic acid scaffold” (J Med Chem, 2011).
Active and inactive are the calls of the source. No cut-off for these calls is given here.

Tests used:
[1] = target: T1, Muscarinic acetylcholine receptor M1 (Homo sapiens) (UniProt P11229); test: Agonist activity at human muscarinic M1 receptor expressed in CHONFAT cells assessed as enhancement of acetylcholine-induced calcium mobilization preincubated for 4 mins measured after 1 hr by FLIPR assay; format: functional, cell-based
T1 sequence (whole entry): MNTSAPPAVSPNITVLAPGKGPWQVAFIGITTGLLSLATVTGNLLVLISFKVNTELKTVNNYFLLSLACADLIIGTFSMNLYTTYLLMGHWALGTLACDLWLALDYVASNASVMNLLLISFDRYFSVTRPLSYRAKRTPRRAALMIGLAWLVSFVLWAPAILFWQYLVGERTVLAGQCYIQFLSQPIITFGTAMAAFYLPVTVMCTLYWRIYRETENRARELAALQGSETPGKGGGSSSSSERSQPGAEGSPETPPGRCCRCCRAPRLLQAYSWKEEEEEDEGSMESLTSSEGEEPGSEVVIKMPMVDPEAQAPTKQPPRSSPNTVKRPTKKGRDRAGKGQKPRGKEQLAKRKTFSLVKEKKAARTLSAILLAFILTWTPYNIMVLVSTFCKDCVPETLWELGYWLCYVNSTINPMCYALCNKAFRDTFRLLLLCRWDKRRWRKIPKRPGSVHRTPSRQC
Procedure, shortened: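 CHO-NFAT cells expressing the named muscarinic receptor (human M1–M4; rhesus, dog or rat M1 in CHO-K1) were plated at 25,000 cells/well and grown overnight at 37 °C, 6% CO2. Cells were loaded with 1 μM Fluo-4AM for 1 h, washed, and preincubated 4 min with serially diluted compound (final DMSO 0.67%). They were then stimulated 4 min with an EC20 of ACh, and Ca2+ flux was read by FLIPR384.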

[2] = Plasma protein binding in rat serum by equilibrium dialysis method; format: ADME, cell-free; settings: read-out: PPB (converted)
Procedure, shortened: (§1)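 Protein binding measured by equilibrium dialysis against rat or human serum.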

[3] = Plasma protein binding in human serum by equilibrium dialysis method; format: ADME, cell-free; settings: read-out: PPB (converted); procedure, shortened: as §1
[4] = Passive permeability of the compound at 5 uM; format: ADME; settings: not told
Plasma = test: Drug level in Sprague-Dawley rat plasma at 10 mg/kg, po; format: ADME, organism-based; parameters: dose 10 mg/kg, route oral; settings: in vivo
Procedure, shortened: (§2)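 Rats dosed orally at 10 mpk. Plasma, brain and CSF sampled at 2 h and concentrations determined by bioanalysis.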

Brain = test: Drug level Sprague-Dawley rat brain at 10 mg/kg, po; format: ADME, organism-based; parameters: dose 10 mg/kg, route oral; settings: in vivo, read-out: Drug uptake; procedure, shortened: as §2
Cerebrospinal fluid = test: Drug level in Sprague-Dawley rat cerebrospinal fluid at 10 mg/kg, po; format: ADME, organism-based; parameters: dose 10 mg/kg, route oral; settings: in vivo, read-out: Drug uptake; procedure, shortened: as §2
[5] = Ratio of drug level in brain to plasma of Sprague-Dawley rat at 10 mg/kg, po; format: ADME, organism-based; parameters: dose 10 mg/kg, route oral; settings: read-out: BPR; procedure, shortened: as §2
[6] = Ratio of drug level in cerebrospinal fluid to fraction unbound level in plasma of Sprague-Dawley rat at 10 mg/kg, po; format: ADME, organism-based; parameters: dose 10 mg/kg, route oral; settings: in vivo
Mus musculus [7] = test: Antiamnesic activity against scopolamine-induced dementia in ip dosed B6SJL mouse assessed as increase in freezing behavior at 33 uM plasma concentration; format: functional, organism-based
Mus musculus [8] = test: Antiamnesic activity against scopolamine-induced dementia in ip dosed B6SJL mouse assessed as increase in freezing behavior at 7.4 uM plasma concentration; format: functional, organism-based
[9] = Fraction unbound in human plasma; format: ADME, cell-free
[10] = Fraction unbound in rat plasma; format: ADME, cell-free
[11] = Lipophilicity, log P of the compound; format: physicochemical; settings: octanol/water
Canis familiaris = test: Metabolic stability in po dosed portal vein cannulated dog assessed as level of presystemic G1 glucuronidation by scintillation counting; format: ADME, organism-based, Canis lupus familiaris; settings: in vivo
[12] = Oral bioavailability in rat at 3 mg/kg; format: ADME, organism-based; settings: in vivo
Procedure, shortened: (§3)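 Rats (n = 2) dosed orally at 3 mg/kg and IV at 1 mg/kg. Interanimal variability under 20% for all values.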

[13] = Half life in rat at 3 mg/kg, po and 1 mg/kg, iv; format: ADME, organism-based; settings: in vivo; procedure, shortened: as §3
[14] = Clearance in rat at 3 mg/kg, po and 1 mg/kg, iv; format: ADME, organism-based; settings: in vivo; procedure, shortened: as §3
[15] = Oral bioavailability in dog at 3 mg/kg; format: ADME, organism-based, Canis lupus familiaris; settings: in vivo
Procedure, shortened: (§4)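 Dog PK, n = 2 animals. Given orally at 3 mg/kg and intravenously at 1 mg/kg. Interanimal variability under 20% for all values.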

[16] = Half life in dog at 3 mg/kg, po and 1 mg/kg, iv; format: ADME, organism-based, Canis lupus familiaris; settings: in vivo; procedure, shortened: as §4
[17] = Clearance in dog at 3 mg/kg, po and 1 mg/kg, iv; format: ADME, organism-based, Canis lupus familiaris; settings: in vivo; procedure, shortened: as §4

SMILES: N#CC1(c2cc(-c3ccccc3)ccn2)CCN(Cc2cc(C(=O)O)c(=O)n3ccccc23)CC1
- IP [1]: 659 nM

SMILES: O=C(O)c1cc(CN2CCC(c3ccccc3)CC2)c2ccccn2c1=O
- IP [1]: 1340 nM

SMILES: Cc1cccc(C2(C#N)CCN(Cc3cc(C(=O)O)c(=O)n4ccccc34)CC2)n1
- IP [1]: 148 nM
- fraction unbound [2]: 0.249
- fraction unbound [3]: 0.158

SMILES: CSc1cccc(C2(C#N)CCN(Cc3cc(C(=O)O)c(=O)n4ccccc34)CC2)n1
- IP [1]: 100 nM
- fraction unbound [2]: 0.057
- fraction unbound [3]: 0.012

SMILES: N#CC1(c2cc(C(F)(F)F)ccn2)CCN(Cc2cc(C(=O)O)c(=O)n3ccccc23)CC1
- IP [1]: 2720 nM

SMILES: N#CC1(c2cc(F)ccn2)CCN(Cc2cc(C(=O)O)c(=O)n3ccccc23)CC1
- IP [1]: 244 nM

SMILES: CCc1ccnc(C2(C#N)CCN(Cc3cc(C(=O)O)c(=O)n4ccccc34)CC2)c1
- IP [1]: 84 nM
- fraction unbound [2]: 0.272
- fraction unbound [3]: 0.134

SMILES: N#CC1(c2ccccc2F)CCN(Cc2cc(C(=O)O)c(=O)n3ccccc23)CC1
- IP [1]: 81 nM
- fraction unbound [2]: 0.102
- fraction unbound [3]: 0.055

SMILES: N#CC1(c2cccc(Cl)n2)CCN(Cc2cc(C(=O)O)c(=O)n3ccccc23)CC1
- IP [1]: 133 nM
- fraction unbound [2]: 0.218
- fraction unbound [3]: 0.071

SMILES: COc1ccccc1C1(C#N)CCN(Cc2cc(C(=O)O)c(=O)n3ccccc23)CC1
- IP [1]: 164 nM

SMILES: Cc1ccccc1C1(C#N)CCN(Cc2cc(C(=O)O)c(=O)n3ccccc23)CC1
- IP [1]: 68 nM
- fraction unbound [2]: 0.051
- fraction unbound [3]: 0.038
- Papp at 5 µM [4]: 24 ×10⁻⁶ cm/s
- concentration (Plasma): 234 nM
- concentration (Brain): 114 nM
- concentration (Cerebrospinal fluid): 16 nM
- Kp [5]: 0.48
- Ratio [6]: 0.5

SMILES: Cc1ccc(C2(C#N)CCN(Cc3cc(C(=O)O)c(=O)n4ccccc34)CC2)nc1
- IP [1]: 204 nM
- fraction unbound [2]: 0.348
- fraction unbound [3]: 0.175

SMILES: COc1ccc(Cn2cc(C(=O)O)c(=O)c3ccccc32)cc1
- Activity (Mus musculus [7]): Active

SMILES: COc1ccnc(C2(C#N)CCN(Cc3cc(C(=O)O)c(=O)n4ccccc34)CC2)c1
- IP [1]: 224 nM
- fraction unbound [2]: 0.485
- fraction unbound [3]: 0.217

SMILES: N#CC1CCN(Cc2cc(C(=O)O)c(=O)n3ccccc23)CC1
- IP [1]: 7650 nM

SMILES: N#Cc1ccc(N2CCN(Cc3cc(C(=O)O)c(=O)n4ccccc34)CC2)cc1
- Activity (Mus musculus [8]): Active

SMILES: N#CC1(c2cccc(F)c2)CCN(Cc2cc(C(=O)O)c(=O)n3ccccc23)CC1
- IP [1]: 562 nM

SMILES: Cc1cccnc1C1(C#N)CCN(Cc2cc(C(=O)O)c(=O)n3ccccc23)CC1
- IP [1]: 1940 nM

SMILES: N#CC1(c2ccccc2)CCN(Cc2cc(C(=O)O)c(=O)n3ccccc23)CC1
- IP [1]: 151 nM
- fraction unbound [2]: 0.135
- fraction unbound [3]: 0.101
- Papp at 5 µM [4]: 27 ×10⁻⁶ cm/s
- concentration (Plasma): 321 nM
- concentration (Brain): 127 nM
- concentration (Cerebrospinal fluid): 8 nM
- Kp [5]: 0.39
- Ratio [6]: 0.25
- fraction unbound [9]: 0.1
- fraction unbound [10]: 0.1

SMILES: Cc1cccc(C2(C#N)CCN(Cc3cc(C(=O)O)c(=O)n4ccccc34)CC2)c1
- IP [1]: 88 nM
- fraction unbound [2]: 0.059
- fraction unbound [3]: 0.048

SMILES: N#CC1(c2ccncc2)CCN(Cc2cc(C(=O)O)c(=O)n3ccccc23)CC1
- IP [1]: 938 nM

SMILES: N#CC1(c2cccnc2)CCN(Cc2cc(C(=O)O)c(=O)n3ccccc23)CC1
- IP [1]: 363 nM
- fraction unbound [2]: 0.509
- fraction unbound [3]: 0.361
- Papp at 5 µM [4]: 39 ×10⁻⁶ cm/s
- concentration (Plasma): 1720 nM
- concentration (Cerebrospinal fluid): 40 nM
- Ratio [6]: < 0.1
- logP [11]: -0.4

SMILES: N#CC1(c2ccc(F)cc2)CCN(Cc2cc(C(=O)O)c(=O)n3ccccc23)CC1
- IP [1]: 194 nM

SMILES: [3H]OC(=O)c1cc(CN2CCC(C#N)(c3ccccn3)CC2)c2ccccn2c1=O
- Stability (Canis familiaris): 50%

SMILES: Cc1ccnc(C2(C#N)CCN(Cc3cc(C(=O)O)c(=O)n4ccccc34)CC2)c1
- IP [1]: 44 nM
- fraction unbound [2]: 0.467
- fraction unbound [3]: 0.235
- Papp at 5 µM [4]: 27 ×10⁻⁶ cm/s
- concentration (Plasma): 3070 nM
- concentration (Brain): 233 nM
- concentration (Cerebrospinal fluid): 180 nM
- Kp [5]: 0.07
- Ratio [6]: 0.25
- bioavailability [12]: 24%
- half-life [13]: 1.9 h
- clearance [14]: 17.7 mL/min/kg
- bioavailability [15]: 47%
- half-life [16]: 3.9 h
- clearance [17]: 10.1 mL/min/kg
